Activity calls are given as the source filed them. The calls are words filed in the database; no cut-off is given here.
Key:
[1] = Antiproliferative activity against human MCF7 cells after 48 hrs by MTT assay; assay type: functional; settings: MCF7, 48 h
How it was run: (§1)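 HeLa cells were cultured in DMEM + 10% FBS and MCF-7 cells in RPMI + 10% FBS, both at 37 °C under 5% CO2. Compounds were diluted from DMSO stocks and applied for 48 h. Viability was read by MTT relative to DMSO control. The value is the concentration reducing viability by 50%, ±SD from two independent experiments of 4 replicates each.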

[2] = Antiproliferative activity against human HeLa cells after 48 hrs by MTT assay; assay type: functional; how it was run: as §1
[3] = system: HeLa S3; assay: Inhibition of translation in human HeLaS3 assessed as induction of intact polysomes at 50 uM after 1 hr by UV-based […] method; assay type: functional
How it was run: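 HeLa S3 cells were exposed to 50 µM compound for 1 h, then analysed by polysome profiling against a DMSO-treated control profile.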

[4] = Antiproliferative activity against patient-derived TMZ-sensitive GBM 090909 cells after 48 to 96 hrs by MTT assay; assay type: functional; settings: Homo sapiens
How it was run: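 Primary GBM neurosphere cultures came from resected patient tumour. Tissue was minced, dissociated with 100 U/mL collagenase in neurobasal medium for 30 min at 37 °C, filtered through 70 µm, spun at 200 × g for 5 min, and grown in ultra-low attachment wells in neurobasal medium with B27. Compounds were applied at 0.001–100 µM for 48–96 h. MTT gave the average 50%-viability concentration.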

[5] = Antiproliferative activity against patient-derived TMZ-resistant GBM 031810 cells over-expressing MGMT after 48 to 96 hrs by MTT assay; assay type: functional; settings: Homo sapiens
[6] = Antiproliferative activity against drug-resistant human A549 cells up to 100 uM after 48 to 96 hrs by MTT assay relative to control; assay type: functional
How it was run: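 A549 cultures in RPMI with 10% heat-inactivated FBS were treated across a concentration range up to 100 µM, with phenyl arsine oxide as the nondiscriminate cytotoxic reference. Growth curves were read by MTT assay. Two independent experiments, each in 4 replicates.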

[7] = system: MES-SA; assay: Selectivity ratio of GI50 for human MES-SA/Dx5 cells to GI50 for human MES-SA cells; assay type: functional
How it was run: (§2)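 Parent MES-SA and MES-SA/Dx5 uterine sarcoma cells were grown in RPMI-1640 with 10% FBS. The Dx5 line was kept in 500 nM doxorubicin after stepwise selection from 100 nM in twofold steps, about 2 passages per step. MTT assay used 0.001–100 µM compound for 48–96 h, with 0.1% DMSO and 1 µM phenyl arsine oxide controls. The ratio is the Dx5 GI50 divided by the parent GI50.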

[8] = Antiproliferative activity against drug-resistant human U373 cells after 48 to 96 hrs by MTT assay; assay type: functional, U-373MG ATCC; settings: U373 MG
How it was run: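 Culture was RPMI with 10% heat-inactivated FBS plus glutamine and antibiotics for U373 cells. Compound exposure was 0.001–100 µM for 48–96 h, with 0.1% DMSO and 1 µM phenyl arsine oxide as controls. The MTT assay gave the average concentration cutting viability by 50%; replicate numbers varied.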

[9] = Antiproliferative activity against drug-resistant human A549 cells after 48 to 96 hrs by MTT assay; assay type: functional
How it was run: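 A549 cells grown in RPMI with 10% heat-inactivated FBS, 4 mM glutamine and antibiotics at 37 °C under 5% CO2. Compounds came from 100 or 50 mM DMSO stocks and were tested at 0.001–100 µM for 48–96 h. Read-out was MTT. The value is the mean concentration giving 50% viability loss, with varied replicate numbers. Controls were 0.1% DMSO (negative) and 1 µM phenyl arsine oxide (positive).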

[10] = Antiproliferative activity against drug-resistant human U251 cells after 48 to 96 hrs by MTT assay; assay type: functional; settings: U-251
How it was run: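 U251 cells were kept in 10% MEM with glutamine, gentamicin and penicillin-streptomycin at 37 °C and 5% CO2. After seeding they were grown 24–72 h and then given compounds at 0.001–100 µM (from 100 or 50 mM DMSO stocks) for 48–96 h. Viability was read by MTT. Vehicle control was 0.1% DMSO; 1 µM phenyl arsine oxide served as positive control. The result is the average 50%-viability-reducing concentration.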

[11] = Antiproliferative activity against human MES-SA/Dx5 cells after 48 to 96 hrs by MTT assay; assay type: functional; how it was run: as §2
[12] = Antiproliferative activity against drug-sensitive human Hs683 cells after 48 to 96 hrs by MTT assay; assay type: functional; settings: Hs 683
How it was run: (§3)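 MTT read-out. T98G and Hs683 cells were grown in DMEM with 10% FBS, glutamine, gentamicin and penicillin-streptomycin at 37 °C and 5% CO2. Compounds came from 100 or 50 mM DMSO stocks and were tested at 0.001–100 µM for 48–96 h. Controls were 0.1% DMSO (negative) and 1 µM phenyl arsine oxide (positive). The value is the mean concentration giving 50% viability loss; replicate number varied.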

[13] = Antiproliferative activity against drug-resistant human U87 cells after 48 to 96 hrs by MTT assay; assay type: functional, U-87MG ATCC; settings: U-87 MG
How it was run: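 U87 cells grown in DMEM with glutamine, gentamicin and penicillin-streptomycin (37 °C, 95% humidity, 5% CO2) were seeded and then treated with 0.001–100 µM compound for 48–96 h. Readout was MTT. Controls were 0.1% DMSO and 1 µM phenyl arsine oxide. The value is the average concentration reducing viability 50%.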

[14] = Antiproliferative activity against drug-resistant human T98G cells after 48 to 96 hrs by MTT assay; assay type: functional; how it was run: as §3
[15] = Antiproliferative activity against human MES-SA cells after 48 to 96 hrs by MTT assay; assay type: functional; how it was run: as §2
[16] = Antiproliferative activity against patient-derived paclitaxel-sensitive NCI-H1993 cells after 48 to 96 hrs by MTT assay; assay type: functional; settings: Homo sapiens
[17] = system: NCI-H1993; assay: Potentiation of paclitaxel-induced cytotoxicity against patient-derived paclitaxel-sensitive NCI-H1993 cells assessed as reduction in cell viability up to 100 uM after 96 hrs by Celltiter-Glo luminescent assay; assay type: functional, cell-based; settings: Homo sapiens
How it was run: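 NCI-H1993 cells were seeded at 4×10^3 per well and grown 24 h. […] Viability was read by CellTiter-Glo luminescence. Predicted additivity was calculated by Bliss independence, Exy = Ex + Ey − ExEy.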

[18] = Antiproliferative activity against patient-derived paclitaxel-resistant NCI-H2073 cells after 48 to 96 hrs by MTT assay; assay type: functional; settings: Homo sapiens

Row | SMILES | GI50 [1] [µM] | GI50 [2] [µM] | further results
1 | COc1cc2c(cc1OC(C)=O)C[N@@]1CC[C@@]23C=CC(=O)C[C@H]13 | > 100 | > 100 | 
2 | O[C@H]1[C@H]2c3cc4c(cc3CN3CCC(=C[C@@H]1O)[C@H]23)OCO4 |  |  | inhibition [3]: Active
3 | COc1cc2c(cc1OCc1ccccc1)C[N@@]1CC[C@@]23C=CC(=O)C[C@H]13 | 15 | 12 | 
4 | Cn1nnc2c(C(N)=O)ncn2c1=O [TEMOZOLOMIDE] |  |  | GI50 [4]: 50 µM; GI50 [5]: > 1000 µM
5 | O=C1C=CC2(C=C1)CCN(C(=O)C(F)(F)F)Cc1cc3c(cc12)OCCO3 | 34 | 21 | 
6 | COc1cc2c(cc1OCc1ccccc1)[C@@]13C=CC(=O)C[C@@H]1[N@](CC3)C2 | 17 | 17 | 
7 | COc1cc([C@@H]2c3cc4c(cc3[C@H](O)[C@H]3COC(=O)[C@H]23)OCO4)cc(OC)c1OC [PODOFILOX] |  |  | inhibition (INH) [6]: 50%
8 | COc1cc2c(cc1OC)[C@@]13C=CC(=O)C[C@@H]1[N@](CC3)C2 | > 100 | 64 | 
9 | O=C1C=C[C@]23CC[N@](Cc4ccsc42)[C@H]3C1 | 12 | 8 | 
10 | O=C1C=C[C@]23CC[N@](Cc4cc(OCc5ccccc5)ccc42)[C@H]3C1 | 14 | 8 | 
11 | O=C1C=CC2(C=C1)CCN(C(=O)C(F)(F)F)Cc1cc(OCc3ccccc3)ccc12 | 40 | 16 | 
12 | O=C1C=C[C@]23CC[N@](Cc4cc5c(cc42)OCCO5)[C@H]3C1 | 19 | 13 | 
13 | COc1cc2c(cc1OCc1ccccc1)CN(C(=O)C(F)(F)F)CCC21C=CC(=O)C=C1 | 48 | 38 | 
14 | COc1cc2c(cc1O)CN(C(=O)C(F)(F)F)CCC21C=CC(=O)C=C1 | > 100 | > 100 | 
15 | COc1cc2c(cc1OC(=O)c1ccccc1)C[N@@]1CC[C@@]23C=CC(=O)C[C@H]13 | 45 | 35 | 
16 | O=C1C=CC2(C=C1)CCN(C(=O)C(F)(F)F)Cc1cc3c(cc12)OCO3 | 30 | 24 | 
17 | C#CCCCC(=O)Oc1cc2c(cc1OC)[C@@]13C=CC(=O)C[C@@H]1[N@](CC3)C2 | 53 | 43 | 

Row | SMILES | GI50 [1] [µM] | GI50 [2] [µM] | further results
18 | O=C1C=C[C@]23CC[N@](Cc4cccc(OCc5ccccc5)c42)[C@H]3C1 | 11 | 7 | 
19 | CC[C@]1(O)C[C@@H]2CN(CCc3c([nH]c4ccccc34)[C@@](C(=O)OC)(c3cc4c(cc3OC)N(C)[C@H]3[C@@](O)(C(=O)OC)[C@H](OC(C)=O)[C@]5(CC)C=CCN6CC[C@]43[C@@H]65)C2)C1 [VINBLASTINE] |  |  | RatioGI50 [7]: >1000
20 | O=C1C=C[C@]23CC[N@](Cc4cc(OCc5ccccc5)c(OCc5ccccc5)cc42)[C@H]3C1 | 4 | 3 | GI50 [8]: 7 µM; GI50 [9]: 4 µM; GI50 [10]: 5 µM; GI50 [11]: 7 µM; GI50 [12]: 6 µM; GI50 [13]: 5 µM; GI50 [14]: 7 µM; GI50 [15]: 2 µM
21 | O[C@H]1C=C[C@@]23c4cc5c(cc4CN(C[C@@H]2O)[C@H]3C1)OCO5 |  |  | GI50 [8]: 53 µM; GI50 [10]: 41 µM; GI50 [12]: 27 µM; GI50 [13]: 38 µM; GI50 [14]: 99 µM
22 | COc1cc2c(cc1OCc1ccccc1)C1(C=CC(=O)C=C1)CCN(C(=O)C(F)(F)F)C2 | 34 | 34 | 
23 | O=C1C=CC2(C=C1)CCN(C(=O)C(F)(F)F)Cc1c2ccc2c1OCO2 | > 100 | > 100 | 
24 | O=C1C=CC2(C=C1)CCN(C(=O)C(F)(F)F)Cc1cc(OCc3ccccc3)c(OCc3ccccc3)cc12 | 25 | 17 | 
25 | O=C1C=C[C@]23CC[N@](Cc4c2ccc2c4OCO2)[C@H]3C1 | 73 | 61 | 
26 | CO[C@@H]1C=C[C@@]23c4cc5c(cc4CN(C[C@@H]2O)[C@H]3C1)OCO5 |  |  | inhibition [3]: Active
27 | COc1cc2c(cc1O)C[N@@]1CC[C@@]23C=CC(=O)C[C@H]13 | > 100 | > 100 | 
28 | O=C1C=C[C@]23CC[N@](Cc4cscc42)[C@H]3C1 | 44 | 25 | 
29 | O=C1C=CC2(C=C1)CCN(C(=O)C(F)(F)F)Cc1cccc(OCc3ccccc3)c12 | 14 | 11 | 
30 | O=C1C=C[C@]23CC[N@](Cc4cc5c(cc42)OCO5)[C@H]3C1 | 24 | 25 | 
31 | O=C1C=CC2(C=C1)CCN(C(=O)C(F)(F)F)Cc1c2sc2ccccc12 | 7 | 10 | GI50 [8]: 7 µM; GI50 [16]: 12 µM; Activity [17]: Active; GI50 [4]: 7 µM; GI50 [10]: 4 µM; GI50 [18]: 50 µM; GI50 [5]: 8 µM; GI50 [11]: 5 µM; GI50 [12]: 5 µM; GI50 [13]: 6 µM; GI50 [14]: 15 µM; GI50 [15]: 5 µM
32 | COc1cc2c(cc1O)C[N@@]1CC[C@@]23C=C/C(=N/O)C[C@H]13 | > 100 | > 100 | 
33 | COc1cc2c(cc1OC)C1(C=CC(=O)C=C1)CCN(C(=O)C(F)(F)F)C2 | > 100 | 83 | 

Source: ChEMBL document CHEMBL3856201, “5,10b-Ethanophenanthridine amaryllidaceae alkaloids inspire the discovery of novel bicyclic ring systems with activity against drug resistant cancer cells” (2016)
